Test results reported in ChEMBL document CHEMBL3352568, “Synthesis and evaluation of in vitro antimycobacterial activity of novel 1H-benzo[d]imidazole derivatives and analogues” (Eur J Med Chem, 2015).
Values after ≈ are worked out from the molar mass of the structure shown.

Experiments:
[1] = system: Mycobacterium tuberculosis; test: Antimicrobial activity against Mycobacterium tuberculosis Spec. 192 by two-fold serial dilution method; type: functional
Summary of the method: (§1)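 Classical test-tube successive two-fold dilution in Youmans' modification of Proskauer and Beck liquid medium with 10% bovine serum. Inocula from 14-day-old cultures. Compounds dissolved in ethylene glycol (stock 10 mg/mL), diluted in medium to 0.75–100 µg/mL. Incubated at 37 °C. MIC is the lowest concentration inhibiting growth relative to a compound-free control.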

[2] = system: Mycobacterium tuberculosis; test: Antimicrobial activity against Mycobacterium tuberculosis Spec. 210 by two-fold serial dilution method; type: functional; summary of the method: as §1
[3] = system: Mycobacterium tuberculosis; test: Antimicrobial activity against Mycobacterium tuberculosis H37Rv by two-fold serial dilution method; type: functional; summary of the method: as §1
LLC-PK1 = test: Cytotoxicity against pig LLC-PK1 cells assessed as growth inhibition after 120 hrs by MTT assay; type: cell-based; conditions: Sus scrofa, LLC-PK1, 120 h
Summary of the method: (§2)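 LLC-PK1 cells were seeded at 1.25x10^4/well in Medium 199 with 3% FBS and penicillin/streptomycin and attached overnight. Compounds were added from DMSO stocks at 200-fold concentration, with DMSO-only controls, and cells were exposed continuously for 120 h at 37 °C in 5% CO2. MTT (4 mg/mL in PBS) was added for 4 h, formazan dissolved in DMSO, and A540 read versus untreated cells. IC50 was taken as 50% growth inhibition; at least two independent experiments in duplicate.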

A549 = test: Cytotoxicity against human A549 cells assessed as growth inhibition after 120 hrs by MTT assay; type: functional, cell-based; conditions: A549, 120 h
Summary of the method: as §2, with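 “A549” for “LLC-PK1”, “4x10^3/well” for “1.25x10^4/well”, “RPMI1640” for “Medium 199”, “10%” for “3%”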

Row | Compound | MIC [1] | MIC [2] | MIC [3] | IC50 (LLC-PK1) | IC50 (A549)
1 | Cc1ccc2[nH]c(CCC3CCCCC3)nc2c1 | 1.5 µg/mL (≈ 6.19 µM) | 1.5 µg/mL (≈ 6.19 µM) | 1.5 µg/mL (≈ 6.19 µM) | – | –
2 | Fc1ccc2[nH]c(CCC3CCCCC3)nc2c1 | 3.1 µg/mL (≈ 12.6 µM) | 3.1 µg/mL (≈ 12.6 µM) | 3.1 µg/mL (≈ 12.6 µM) | – | –
3 | Clc1ccc2[nH]c(CCC3CCCCC3)nc2c1 | 0.75 µg/mL (≈ 2.85 µM) | 0.75 µg/mL (≈ 2.85 µM) | 0.75 µg/mL (≈ 2.85 µM) | 17.1 µM | 10.9 µM
4 | Brc1ccc2[nH]c(CCC3CCCCC3)nc2c1 | 0.75 µg/mL (≈ 2.44 µM) | 0.75 µg/mL (≈ 2.44 µM) | 0.75 µg/mL (≈ 2.44 µM) | 32.6 µM | 13.4 µM
5 | O=[N+]([O-])c1ccc2[nH]c(CCC3CCCCC3)nc2c1 | 3.1 µg/mL (≈ 11.3 µM) | 3.1 µg/mL (≈ 11.3 µM) | 3.1 µg/mL (≈ 11.3 µM) | – | –
6 | Cc1cc2nc(CCC3CCCCC3)[nH]c2cc1C | 0.75 µg/mL (≈ 2.93 µM) | 0.75 µg/mL (≈ 2.93 µM) | 0.75 µg/mL (≈ 2.93 µM) | 43.9 µM | 11.2 µM
7 | Clc1cc2nc(CCC3CCCCC3)[nH]c2cc1Cl | 0.75 µg/mL (≈ 2.52 µM) | 0.75 µg/mL (≈ 2.52 µM) | 0.75 µg/mL (≈ 2.52 µM) | 9.62 µM | 11.1 µM
8 | Fc1ccc2[nH]c(CCCC3CCCCC3)nc2c1 | 6.2 µg/mL (≈ 23.8 µM) | 6.2 µg/mL (≈ 23.8 µM) | 6.2 µg/mL (≈ 23.8 µM) | – | –
9 | Cc1cc2nc(CCCC3CCCCC3)[nH]c2cc1C | 6.2 µg/mL (≈ 22.9 µM) | 6.2 µg/mL (≈ 22.9 µM) | 25 µg/mL (≈ 92.4 µM) | – | –
10 | Clc1cc2nc(CCCC3CCCCC3)[nH]c2cc1Cl | 6.2 µg/mL (≈ 19.9 µM) | 6.2 µg/mL (≈ 19.9 µM) | 12.5 µg/mL (≈ 40.2 µM) | – | –
11 | Cc1ccc2[nH]c(CCCc3ccccc3)nc2c1 | 6.2 µg/mL (≈ 24.8 µM) | 100 µg/mL (≈ 399 µM) | 25 µg/mL (≈ 99.9 µM) | – | –
12 | Fc1ccc2[nH]c(CCCc3ccccc3)nc2c1 | 50 µg/mL (≈ 197 µM) | 50 µg/mL (≈ 197 µM) | 12.5 µg/mL (≈ 49.2 µM) | – | –
13 | Cc1cc2nc(CCCc3ccccc3)[nH]c2cc1C | 6.2 µg/mL (≈ 23.5 µM) | 6.2 µg/mL (≈ 23.5 µM) | 6.2 µg/mL (≈ 23.5 µM) | – | –
14 | Clc1cc2nc(CCCc3ccccc3)[nH]c2cc1Cl | 6.2 µg/mL (≈ 20.3 µM) | 6.2 µg/mL (≈ 20.3 µM) | 6.2 µg/mL (≈ 20.3 µM) | – | –
15 | CS(=O)(=O)n1c(CCCc2ccccc2)nc2cc(F)ccc21 | 50 µg/mL (≈ 150 µM) | 50 µg/mL (≈ 150 µM) | 50 µg/mL (≈ 150 µM) | – | –
16 | O=S(=O)(c1ccccc1)n1c(CCCc2ccccc2)nc2cc(F)ccc21 | 100 µg/mL (≈ 254 µM) | 50 µg/mL (≈ 127 µM) | 100 µg/mL (≈ 254 µM) | – | –
17 | c1ccc(-c2ccnc(-c3nc4ccccc4[nH]3)c2)cc1 | 6.2 µg/mL (≈ 22.9 µM) | 6.2 µg/mL (≈ 22.9 µM) | 12.5 µg/mL (≈ 46.1 µM) | – | –
18 | Cc1ccc2[nH]c(-c3cc(-c4ccccc4)ccn3)nc2c1 | 6.2 µg/mL (≈ 21.7 µM) | 3.1 µg/mL (≈ 10.9 µM) | 3.1 µg/mL (≈ 10.9 µM) | – | –
19 | Fc1ccc2[nH]c(-c3cc(-c4ccccc4)ccn3)nc2c1 | 12.5 µg/mL (≈ 43.2 µM) | 6.2 µg/mL (≈ 21.4 µM) | 6.2 µg/mL (≈ 21.4 µM) | – | –
20 | Clc1ccc2[nH]c(-c3cc(-c4ccccc4)ccn3)nc2c1 | 12.5 µg/mL (≈ 40.9 µM) | 6.2 µg/mL (≈ 20.3 µM) | 12.5 µg/mL (≈ 40.9 µM) | – | –
21 | Brc1ccc2[nH]c(-c3cc(-c4ccccc4)ccn3)nc2c1 | 12.5 µg/mL (≈ 35.7 µM) | 6.5 µg/mL (≈ 18.6 µM) | 12.5 µg/mL (≈ 35.7 µM) | – | –
22 | Cc1cc2nc(-c3cc(-c4ccccc4)ccn3)[nH]c2cc1C | 12.5 µg/mL (≈ 41.8 µM) | 12.5 µg/mL (≈ 41.8 µM) | 25 µg/mL (≈ 83.5 µM) | – | –
23 | c1ccc(-c2ccnc(-c3nc4cccnc4[nH]3)c2)cc1 | 12.5 µg/mL (≈ 45.9 µM) | 12.5 µg/mL (≈ 45.9 µM) | 12.5 µg/mL (≈ 45.9 µM) | – | –
24 | Brc1cnc2[nH]c(-c3cc(-c4ccccc4)ccn3)nc2c1 | 25 µg/mL (≈ 71.2 µM) | 25 µg/mL (≈ 71.2 µM) | 25 µg/mL (≈ 71.2 µM) | – | –
25 | c1ccc(-c2ccnc(-c3nc4ccncc4[nH]3)c2)cc1 | 12.5 µg/mL (≈ 45.9 µM) | 3.1 µg/mL (≈ 11.4 µM) | 12.5 µg/mL (≈ 45.9 µM) | – | –
26 | NNC(=O)c1ccncc1 [ISONIAZID] | 12.5 µg/mL (≈ 91.1 µM) | 25 µg/mL (≈ 182 µM) | 12.5 µg/mL (≈ 91.1 µM) | – | –
27 | NC(=O)c1cnccn1 [PYRAZINAMIDE] | 25 µg/mL (≈ 203 µM) | > 400 µg/mL | 25 µg/mL (≈ 203 µM) | – | –
28 | CO[C@H]1/C=C/O[C@@]2(C)Oc3c(C)c(O)c4c(O)c(c(/C=N/N5CCN(C)CC5)c(O)c4c3C2=O)NC(=O)/C(C)=C\C=C\[C@H](C)[C@H](O)[C@@H](C)[C@@H](O)[C@@H](C)[C@H](OC(C)=O)[C@@H]1C [RIFAMPIN] | 1.2 µg/mL (≈ 1.46 µM) | 2.5 µg/mL (≈ 3.04 µM) | 1.2 µg/mL (≈ 1.46 µM) | – | –
